Source: ChEMBL document CHEMBL1649383, “Mode of action of epoxyphomalins A and B and characterization of related metabolites from the marine-derived fungus Paraconiothyrium sp” (J Nat Prod, 2010)
Converted amounts (≈) assume the structure as drawn.

How the values were obtained:
[1] = Cytotoxicity against human LXFL 529L cells at 1 ug/ml relative to control; type: functional
HCT-116 = assay: Cytotoxicity against human HCT116 cells at 10 ug/ml relative to control; type: functional
[2] = Cytotoxicity against human LXFA 289L cells at 10 ug/ml relative to control; type: functional
LNCaP [3] = assay: Cytotoxicity against human LNCAP cells at 10 ug/ml relative to control; type: functional
NCI-H460 [4] = assay: Cytotoxicity against human H460 cells at 1 ug/ml relative to control; type: functional
SF-268 [5] = assay: Cytotoxicity against human SF268 cells at 0.1 ug/ml relative to control; type: functional
PANC-1 [6] = assay: Cytotoxicity against human PANC1 cells at 0.001 ug/ml relative to control; type: functional
[7] = Cytotoxicity against human GXF251L cells at 0.01 ug/ml relative to control; type: functional
SF-268 [8] = assay: Cytotoxicity against human SF268 cells at 0.01 ug/ml relative to control; type: functional
[9] = Cytotoxicity against human UXF 1138L cells at 0.01 ug/ml relative to control; type: functional
PANC-1 [10] = assay: Cytotoxicity against human PANC1 cells; type: functional, cell-based
Method in brief: (§1)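 Monolayer cell survival and proliferation assay run across a panel of 36 human tumor cell lines, with IC50 determined from the resulting growth data.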

[11] = Cytotoxicity against human LXFA 629L cells; type: functional, cell-based
Method in brief: (§2)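 Monolayer cell survival and proliferation assay run across a panel of 36 human tumour cell lines; IC50 values determined.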

[12] = Cytotoxicity against human LXFA 289L cells at 0.1 ug/ml relative to control; type: functional
[13] = Cytotoxicity against human UXF 1138L cells at 0.1 ug/ml relative to control; type: functional
[14] = Cytotoxicity against human RXF 486L cells at 0.01 ug/ml relative to control; type: functional
[15] = Cytotoxicity against human OVXF 1619L cells at 1 ug/ml relative to control; type: functional
[16] = Cytotoxicity against human GXF251L cells at 1 ug/ml relative to control; type: functional
DU-145 = assay: Cytotoxicity against human DU145 cells at 0.01 ug/ml relative to control; type: functional
[17] = Cytotoxicity against human PAXF 1657L cells at 10 ug/ml relative to control; type: functional
[18] = Cytotoxicity against human RXF 944L cells at 0.01 ug/ml relative to control; type: functional
LNCaP [19] = assay: Cytotoxicity against human LNCAP cells at 0.001 ug/ml relative to control; type: functional
[20] = Cytotoxicity against human RXF 393NL cells at 0.1 ug/ml relative to control; type: functional
HT-29 [21] = assay: Cytotoxicity against human HT-29 cells at 10 ug/ml relative to control; type: functional
[22] = Cytotoxicity against human LXFA 526L cells at 10 ug/ml relative to control; type: functional
[23] = Cytotoxicity against human LXFA 629L cells at 0.001 ug/ml relative to control; type: functional
[24] = Cytotoxicity against human LXFL 529L cells at 0.1 ug/ml relative to control; type: functional
HT-29 [25] = assay: Cytotoxicity against human HT-29 cells at 0.1 ug/ml relative to control; type: functional
[26] = Cytotoxicity against human LXFA 526L cells; type: functional, cell-based; method in brief: as §2
[27] = Cytotoxicity against human HNXF 536L cells at 0.01 ug/ml relative to control; type: functional
PANC-1 [28] = assay: Cytotoxicity against human PANC1 cells at 10 ug/ml relative to control; type: functional
[29] = Cytotoxicity against human BXF 1218L cells; type: functional, cell-based
Method in brief: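 Monolayer cell survival and proliferation assay, run within a panel of 36 human tumor cell lines; IC50 determined per cell line.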

[30] = Cytotoxicity against human BXF 1218L cells at 0.01 ug/ml relative to control; type: functional
[31] = Cytotoxicity against human PAXF 1657L cells at 0.001 ug/ml relative to control; type: functional
CWR22R = assay: Cytotoxicity against human 22Rv1 cells at 0.001 ug/ml relative to control; type: functional
[32] = Cytotoxicity against human RXF 486L cells at 0.001 ug/ml relative to control; type: functional
[33] = Cytotoxicity against human PAXF 1657L cells; type: functional, cell-based; method in brief: as §1
[34] = Cytotoxicity against human MEXF 514L cells at 0.001 ug/ml relative to control; type: functional
[35] = Cytotoxicity against human LXFL 1121L cells at 0.001 ug/ml relative to control; type: functional
[36] = Cytotoxicity against human MEXF 462NL cells at 10 ug/ml relative to control; type: functional
NCI-H460 [37] = assay: Cytotoxicity against human H460 cells at 0.001 ug/ml relative to control; type: functional
[38] = Cytotoxicity against human GXF251L cells at 10 ug/ml relative to control; type: functional
[39] = Cytotoxicity against human MAXF 401NL cells at 10 ug/ml relative to control; type: functional
[40] = Cytotoxicity against human LXFA 289L cells at 1 ug/ml relative to control; type: functional
[41] = Cytotoxicity against human LXFA 629L cells at 1 ug/ml relative to control; type: functional
MCF7 = assay: Cytotoxicity against human MCF7 cells at 1 ug/ml relative to control; type: functional
[42] = Cytotoxicity against human MEXF 514L cells at 10 ug/ml relative to control; type: functional
[43] = Cytotoxicity against human RXF 944L cells at 10 ug/ml relative to control; type: functional
[44] = Cytotoxicity against human LXFA 526L cells at 1 ug/ml relative to control; type: functional
[45] = Cytotoxicity against human HNXF 536L cells at 1 ug/ml relative to control; type: functional
LNCaP [46] = assay: Cytotoxicity against human LNCAP cells at 1 ug/ml relative to control; type: functional
[47] = Cytotoxicity against human PC3M cells at 1 ug/ml relative to control; type: functional, PC-3M

C=C1[C@@H](O)[C@H]2O[C@@]2(C[C@H]2C(C)=CC[C@H]3C(C)(C)CCC[C@]23C)[C@@H](O)[C@H]1O [EPOXYPHOLAMIN D]
Activity [1]: 85% | Activity (HCT-116): 4% | Activity [2]: 39% | Activity (LNCaP [3]): 27% | Activity (NCI-H460 [4]): 86% | Activity (SF-268 [5]): 82% | Activity (PANC-1 [6]): 90% | Activity [7]: 100% | Activity (SF-268 [8]): 97% | Activity [9]: 107% | IC50 (PANC-1 [10]): 5.43 µM | IC70 (PANC-1 [10]): 4.2 µg/mL (≈ 11.6 µM) | IC90 (PANC-1 [10]): 8.93 µg/mL (≈ 24.6 µM) | IC50 [11]: 3.2 µM | IC70 [11]: 3.08 µg/mL (≈ 8.51 µM) | IC90 [11]: 8.22 µg/mL (≈ 22.7 µM) | Activity [12]: 106% | Activity [13]: 99% | Activity [14]: 99% | Activity [15]: 103% | Activity [16]: 41% | Activity (DU-145): 76% | Activity [17]: 9% | Activity [18]: 138% | Activity (LNCaP [19]): 82% | Activity [20]: 134% | Activity (HT-29 [21]): 1% | Activity [22]: 19% | Activity [23]: 96% | Activity [24]: 100% | Activity (HT-29 [25]): 108% | IC50 [26]: 13.5 µM | IC70 [26]: 7.76 µg/mL (≈ 21.4 µM) | IC90 [26]: 12.3 µg/mL (≈ 33.9 µM) | Activity [27]: 76% | Activity (PANC-1 [28]): 7% | IC50 [29]: 1.43 µM | IC70 [29]: 0.969 µg/mL (≈ 2.67 µM) | IC90 [29]: > 10 µg/mL | Activity [30]: 94% | Activity [31]: 100% | Activity (CWR22R): 92% | Activity [32]: 95% | IC50 [33]: 6.32 µM | IC70 [33]: 4.7 µg/mL (≈ 13 µM) | IC90 [33]: 9.65 µg/mL (≈ 26.6 µM) | Activity [34]: 119% | Activity [35]: 116% | Activity [36]: 12% | Activity (NCI-H460 [37]): 107% | Activity [38]: 16% | Activity [39]: 12% | Activity [40]: 102% | Activity [41]: 53% | Activity (MCF7): 68% | Activity [42]: 11% | Activity [43]: 14% | Activity [44]: 119% | Activity [45]: 88% | Activity (LNCaP [46]): 136% | Activity [47]: 18%
